According to ChEMBL document CHEMBL1146459, “Production of biologically active taxoids by a callus culture of Taxus cuspidata” (2004):

How the values were obtained:
MCF7 = experiment: Growth inhibition of human MCF7 cells after 48 hrs by SRB assay; format: functional; conditions: MCF7, 48 h
HCT-15 = experiment: Growth inhibition of human HCT15 cells after 48 hrs by SRB assay; format: functional; conditions: HCT-15, 48 h
[1] = Growth inhibition of human HBC4 cells after 48 hrs by SRB assay; format: functional; conditions: HBC4, 48 h
SNB-75 = experiment: Growth inhibition of human SNB75 cells after 48 hrs by SRB assay; format: functional; conditions: SNB-75, 48 h
HCT-116 = experiment: Growth inhibition of human HCT116 cells after 48 hrs by SRB assay; format: functional; conditions: HCT-116, 48 h
[2] = Reversal of multidrug resistance in human 2780AD cells assessed as [3H]vincristine accumulation at 1 ug/mL after 2 hrs relative to verapamil; format: functional, A2780 ADR
MDA-MB-231 = experiment: Growth inhibition of human MDA-MB-231 cells after 48 hrs by SRB assay; format: functional; conditions: MDA-MB-231, 48 h
NCI-H23 = experiment: Growth inhibition of human NCI-H23 cells after 48 hrs by SRB assay; format: functional; conditions: NCI-H23, 48 h
U-251 = experiment: Growth inhibition of human U251 cells after 48 hrs by SRB assay; format: functional; conditions: U-251, 48 h
[3] = Reversal of multidrug resistance in human 2780AD cells assessed as [3H]vincristine accumulation at 1 ug/mL after 2 hrs relative to control; format: functional, A2780 ADR
Method in brief: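 Multidrug-resistant human ovarian cancer 2780AD cells were exposed to taxoids at 0.1, 1 or 10 µg/mL. Radiolabelled vincristine accumulated in the cells was measured as dpm/well, using means of triplicate determinations. Results are expressed as % of vincristine accumulated relative to the control experiment. They were also scored on a seven-level index according to the range of relative accumulation.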

MKN-74 = experiment: Growth inhibition of human MKN74 cells after 48 hrs by SRB assay; format: functional; conditions: MKN-74, 48 h
NCI-H226 = experiment: Growth inhibition of human NCI-H226 cells after 48 hrs by SRB assay; format: functional; conditions: NCI-H226, 48 h
MKN-28 = experiment: Growth inhibition of human MKN28 cells after 48 hrs by SRB assay; format: functional; conditions: MKN-28, 48 h
DMS-114 = experiment: Growth inhibition of human DMS114 cells after 48 hrs by SRB assay; format: functional; conditions: DMS-114, 48 h
OVCAR-3 = experiment: Growth inhibition of human OVCAR-3 cells after 48 hrs by SRB assay; format: functional; conditions: OVCAR-3, 48 h
[4] = Growth inhibition of human HBC5 cells after 48 hrs by SRB assay; format: functional; conditions: HBC5, 48 h
A549 = experiment: Growth inhibition of human A549 cells after 48 hrs by SRB assay; format: functional; conditions: A549, 48 h
NCI-H460 = experiment: Growth inhibition of human NCI-H460 cells after 48 hrs by SRB assay; format: functional; conditions: NCI-H460, 48 h
NCI-H522 = experiment: Growth inhibition of human NCI-H522 cells after 48 hrs by SRB assay; format: functional; conditions: NCI-H522, 48 h
SNB-78 = experiment: Growth inhibition of human SNB78 cells after 48 hrs by SRB assay; format: functional; conditions: SNB-78, 48 h
OVCAR-4 = experiment: Growth inhibition of human OVCAR4 cells after 48 hrs by SRB assay; format: functional; conditions: OVCAR-4, 48 h
[5] = read-out: LC50 (the source's name)
[6] = read-out: pLC50 (the source's name) (converted)

C=C1[C@@H](OC(C)=O)CC[C@]2(C)[C@@H]1C[C@@H]1C[C@H](OC(C)=O)C(C)=C([C@@H](O)[C@@H]2OC(=O)/C=C/c2ccccc2)C1(C)C
GI50 (MCF7; read-out: GI50): 9.3 µM | CC50 (MCF7; [5]): > 100 µM | TGI (MCF7; read-out: TGI): 100 µM | GI50 (MCF7; read-out: pGI50 (converted)): 9.33 µM | CC50 (MCF7; read-out: pLC50 (converted)): > 100 µM | TGI (MCF7; read-out: pTGI (converted)): 100 µM | GI50 (HCT-15; read-out: GI50): 29 µM | CC50 (HCT-15; [5]): > 100 µM | TGI (HCT-15; read-out: TGI): 100 µM | GI50 (HCT-15; read-out: pGI50 (converted)): 28.8 µM | CC50 (HCT-15; read-out: pLC50 (converted)): > 100 µM | TGI (HCT-15; read-out: pTGI (converted)): 100 µM | CC50 [1, 5]: 100 µM | TGI ([1]; read-out: TGI): 100 µM | GI50 ([1]; read-out: pGI50 (converted)): > 100 µM | CC50 [1, 6]: 100 µM | TGI ([1]; read-out: pTGI (converted)): 100 µM | GI50 (SNB-75; read-out: GI50): 7.3 µM | CC50 (SNB-75; [5]): 100 µM | TGI (SNB-75; read-out: TGI): 68 µM | GI50 (SNB-75; read-out: pGI50 (converted)): 7.24 µM | CC50 (SNB-75; [6]): 100 µM | TGI (SNB-75; read-out: pTGI (converted)): 67.6 µM | GI50 (HCT-116; read-out: GI50): 5.6 µM | CC50 (HCT-116; [5]): 100 µM | TGI (HCT-116; read-out: TGI): 100 µM | GI50 (HCT-116; read-out: pGI50 (converted)): 5.62 µM | CC50 (HCT-116; [6]): 100 µM | TGI (HCT-116; read-out: pTGI (converted)): 100 µM | Activity [2]: 191% | GI50 (MDA-MB-231; read-out: GI50): 16 µM | TGI (MDA-MB-231; read-out: TGI): 100 µM | GI50 (MDA-MB-231; read-out: pGI50 (converted)): 16.2 µM | TGI (MDA-MB-231; read-out: pTGI (converted)): 100 µM | GI50 (NCI-H23; read-out: GI50): > 100 µM | CC50 (NCI-H23; [5]): 100 µM | TGI (NCI-H23; read-out: TGI): 100 µM | GI50 (NCI-H23; read-out: pGI50 (converted)): > 100 µM | CC50 (NCI-H23; [6]): 100 µM | TGI (NCI-H23; read-out: pTGI (converted)): 100 µM | GI50 (U-251; read-out: GI50): 71 µM | CC50 (U-251; [5]): 100 µM | TGI (U-251; read-out: TGI): 100 µM | GI50 (U-251; read-out: pGI50 (converted)): 70.8 µM | CC50 (U-251; [6]): 100 µM | TGI (U-251; read-out: pTGI (converted)): 100 µM | Activity [3]: 399% | GI50 (MKN-74; read-out: GI50): 9.5 µM | CC50 (MKN-74; [5]): 100 µM | TGI (MKN-74; read-out: TGI): 100 µM | GI50 (MKN-74; read-out: pGI50 (converted)): 9.55 µM | CC50 (MKN-74; [6]): 100 µM | TGI (MKN-74; read-out: pTGI (converted)): 100 µM | GI50 (NCI-H226; read-out: GI50): 21 µM | CC50 (NCI-H226; [5]): 100 µM | TGI (NCI-H226; read-out: TGI): 100 µM | GI50 (NCI-H226; read-out: pGI50 (converted)): 83.2 µM | CC50 (NCI-H226; [6]): 100 µM | TGI (NCI-H226; read-out: pTGI (converted)): 100 µM | GI50 (MKN-28; read-out: GI50): 12 µM | CC50 (MKN-28; [5]): > 100 µM | TGI (MKN-28; read-out: TGI): 100 µM | GI50 (MKN-28; read-out: pGI50 (converted)): 11.7 µM | CC50 (MKN-28; read-out: pLC50 (converted)): > 100 µM | TGI (MKN-28; read-out: pTGI (converted)): 100 µM | GI50 (DMS-114; read-out: GI50): 7.8 µM | CC50 (DMS-114; [5]): 100 µM | TGI (DMS-114; read-out: TGI): 100 µM | GI50 (DMS-114; read-out: pGI50 (converted)): 7.76 µM | CC50 (DMS-114; [6]): 100 µM | TGI (DMS-114; read-out: pTGI (converted)): 100 µM | GI50 (OVCAR-3; read-out: GI50): 5 µM | CC50 (OVCAR-3; [5]): > 100 µM | TGI (OVCAR-3; read-out: TGI): 100 µM | GI50 (OVCAR-3; read-out: pGI50 (converted)): 5.01 µM | CC50 (OVCAR-3; read-out: pLC50 (converted)): > 100 µM | TGI (OVCAR-3; read-out: pTGI (converted)): 100 µM | CC50 [4, 5]: 100 µM | TGI ([4]; read-out: TGI): 100 µM | GI50 ([4]; read-out: pGI50 (converted)): > 100 µM | CC50 [4, 6]: 100 µM | TGI ([4]; read-out: pTGI (converted)): 100 µM | GI50 (A549; read-out: GI50): 9.6 µM | CC50 (A549; [5]): 100 µM | TGI (A549; read-out: TGI): 100 µM | GI50 (A549; read-out: pGI50 (converted)): 9.55 µM | CC50 (A549; [6]): 100 µM | TGI (A549; read-out: pTGI (converted)): 100 µM | GI50 (NCI-H460; read-out: GI50): 44 µM | TGI (NCI-H460; read-out: TGI): 100 µM | GI50 (NCI-H460; read-out: pGI50 (converted)): 41.7 µM | TGI (NCI-H460; read-out: pTGI (converted)): 100 µM | GI50 (NCI-H522; read-out: GI50): 3.1 µM | CC50 (NCI-H522; [5]): 100 µM | TGI (NCI-H522; read-out: TGI): 81 µM | GI50 (NCI-H522; read-out: pGI50 (converted)): 3.09 µM | CC50 (NCI-H522; [6]): 100 µM | TGI (NCI-H522; read-out: pTGI (converted)): 100 µM | GI50 (SNB-78; read-out: GI50): 3.2 µM | TGI (SNB-78; read-out: TGI): 100 µM | GI50 (SNB-78; read-out: pGI50 (converted)): 3.16 µM | TGI (SNB-78; read-out: pTGI (converted)): 100 µM | GI50 (OVCAR-4; read-out: GI50): 22 µM | CC50 (OVCAR-4; [5]): 100 µM | TGI (OVCAR-4; read-out: TGI): 100 µM | GI50 (OVCAR-4; read-out: pGI50 (converted)): 22.4 µM | CC50 (OVCAR-4; [6]): 100 µM | TGI (OVCAR-4; read-out: pTGI (converted)): 100 µM
